According to ChEMBL document CHEMBL2321840, “Synthesis and structure-activity relationships of indazole arylsulfonamides as allosteric CC-chemokine receptor 4 (CCR4) antagonists” (J Med Chem, 2013):
Converted amounts (≈) assume the structure as drawn.

What was measured:
[1] = molecular target: T1, C-C chemokine receptor type 4 (Homo sapiens, UniProt P51679); test: Antagonist activity at human recombinant CCR4 receptor expressed in CHO cell membranes by [35S]GTPgammaS binding assay; format: functional
T1 sequence (P51679 whole entry): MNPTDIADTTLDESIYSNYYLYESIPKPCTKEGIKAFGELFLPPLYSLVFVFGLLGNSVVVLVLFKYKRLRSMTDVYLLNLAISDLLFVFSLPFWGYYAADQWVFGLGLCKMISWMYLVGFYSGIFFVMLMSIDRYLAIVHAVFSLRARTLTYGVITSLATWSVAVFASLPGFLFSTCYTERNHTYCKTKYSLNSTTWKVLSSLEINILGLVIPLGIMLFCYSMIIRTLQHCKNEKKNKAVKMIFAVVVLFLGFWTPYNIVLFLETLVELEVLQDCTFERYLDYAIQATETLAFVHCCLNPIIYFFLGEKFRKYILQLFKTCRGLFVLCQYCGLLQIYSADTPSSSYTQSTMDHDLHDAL

[2] = Kinetic solubility of the compound by chemiluminescent nitrogen detection assay; format: physicochemical; details: for solubility kinetic: read-out: Kinetic_solubility
[3] = Lipophilicity, log D of the compound by chromatographic analysis; format: physicochemical
In short: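 Chromatographic log D measured at pH 7.4.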

[4] = molecular target: T1, C-C chemokine receptor type 4; test: Antagonist activity at CCR4 receptor in human whole blood assessed as F-actin polymerization after 30 mins by FACS-based flow cytometric analysis; details: for Kb: read-out: pA2 (converted)
[5] = Dissociation constant, pKa of the compound; format: physicochemical
[6] = in vivo; details: CD, rat, iv, 1 mg/kg
[7] = Oral bioavailability in CD rat at 1 mg/kg; format: ADME, organism-based; details: in vivo
In short: (§1)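 CD rat pharmacokinetics, with compounds given as solutions in DMSO–PEG200–H₂O (5:45:50); one analogue used a 10:40:50 ratio.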

[8] = in vivo; details: CD, rat, iv, 1 mg/kg; remark: listed apart in the source
[9] = Volume of distribution at steady state in CD rat at 1 mg/kg, iv and 1 mg/kg, po; format: ADME, organism-based; details: in vivo, read-out: Vdss; in short: as §1
[10] = in vivo; details: beagle, dog, iv, 0.5 mg/kg
[11] = in vivo; details: beagle, dog, iv, 0.5 mg/kg; remark: listed apart in the source
[12] = Volume of distribution at steady state in Beagle dog at 0.5 mg/kg, iv; format: ADME, organism-based, Canis lupus familiaris; set-up: dose 0.5 mg/kg, route intravenous; details: beagle, in vivo, read-out: Vdss
[13] = Plasma protein binding in human by equilibrium dialysis technique; format: ADME, cell-free; details: read-out: PPB (converted)
In short: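 Rapid equilibrium dialysis in CD rat, beagle dog or human plasma, with compound at a nominal 1 μg/mL; n = 3.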

Compound	IC50 [1] [µM]	solubility kinetic [2] [mg/mL]	chromatographic logD [3]	Kb [4] [µM]	pKa [5]	also measured
COc1cccc2c1c(NS(=O)(=O)c1ccc(Cl)s1)nn2Cc1ccnc(CNC(C)=O)c1	0.1	≥ 0.161	2.5			
COc1cccc2c1c(NS(=O)(=O)c1ccc(Cl)s1)nn2Cc1cccc(CNC(=O)[C@H]2COCCN2)c1	0.0251	≥ 0.25	3.9	0.562		
CC(=O)NCc1cccc(Cn2nc(NS(=O)(=O)c3ccc(Cl)s3)c3c(C(C)O)cccc32)c1 (centres undefined)	0.02	≥ 0.208	2.7	0.501	5.62	half-life [6]: 3.7 h; bioavailability [7]: 35%; clearance [8]: 0.78 L/h/kg; Vd [9]: 3.5 L/kg
CC(=O)NCc1cccc(Cn2nc(NS(=O)(=O)c3ccc(Cl)s3)c3c(C(C)(C)O)cccc32)c1	0.1	≥ 0.159	2.9		5.46	
COc1cccc2c1c(NS(=O)(=O)c1ccc(C)c(F)c1)nn2Cc1cccc(CNC(=O)C(C)(C)O)c1	0.0158	0.036 (≈ 66.6 µM)	4.5	1.26	7.26	
CC(=O)NCc1cccc(Cn2nc(NS(=O)(=O)c3ccc(Cl)s3)c3c(C#N)cccc32)c1	0.316	≥ 0.155	2.5		5.4	
COc1cccc2c1c(NS(=O)(=O)c1ccc(Cl)s1)nn2Cc1cccc(CNC(=O)C2COCCN2C)c1 (single isomer, unassigned; isomer B)	0.00631	≥ 0.18	4.4	0.251		clearance [10]: 1.32 L/h/kg; half-life [6]: 1.3 h; bioavailability [7]: 68%; half-life [11]: 2.6 h; Vd [12]: 5.7 L/kg; fraction unbound [13]: 0.014; clearance [8]: 1.44 L/h/kg; Vd [9]: 1 L/kg
COc1cccc2c1c(NS(=O)(=O)c1ccc(Cl)s1)nn2Cc1cc(CNC(C)=O)ccn1	0.158	≥ 0.141	2.6	> 10		
COc1ccc(COc2nc(Br)cnc2NS(=O)(=O)c2ccc(C)cc2)cc1OCCN(C)C			2.9			
CC(=O)NCc1cccc(Cn2nc(NS(=O)(=O)c3ccc(Cl)s3)c3c(C(C)=O)cccc32)c1	0.1	0.057 (≈ 110 µM)	4.8			
CC(=O)NCc1cccc(Cn2nc(NS(=O)(=O)c3ccc(Cl)s3)c3c(F)cccc32)c1	0.0794	≥ 0.139	3	5.01	5.62	
COc1cccc2c1c(NS(=O)(=O)c1cccc(Cl)c1Cl)nn2Cc1cccc(CNC(=O)C(C)(C)O)c1	0.398	0.157 (≈ 272 µM)	4.7		6.82	
COc1c(F)ccc2c1c(NS(=O)(=O)c1ccc(Cl)s1)nn2Cc1cccc(CNC(=O)C(C)(C)O)c1	0.0398	≥ 0.174	4.1	0.631		
COc1cccc2c1c(NS(=O)(=O)c1ccc(Cl)s1)nn2Cc1cccc(CNC(=O)C2CCCO2)c1 (centres undefined)	0.0398	≥ 0.153	4.9	0.794		
COc1cccc2c1c(NS(=O)(=O)c1ccc(Cl)s1)nn2Cc1cccc(CNC(=O)C2CCOCC2)c1	0.0316	≥ 0.193	4.4	0.501		
COc1cccc2c1c(NS(=O)(=O)c1ccc(Cl)s1)nn2Cc1cccc(CNC2COC2)c1	0.251	0.122 (≈ 235 µM)	4.3			

Compound	IC50 [1] [µM]	solubility kinetic [2] [mg/mL]	chromatographic logD [3]	Kb [4] [µM]	pKa [5]	also measured
CC(=O)NCc1cccc(Cn2nc(NS(=O)(=O)c3ccc(Cl)s3)c3c(O)cccc32)c1	0.0126	≥ 0.166	2.9	0.794	6.12	half-life [6]: 1.2 h; bioavailability [7]: 12%; clearance [8]: 1.14 L/h/kg; Vd [9]: 1.2 L/kg
COc1c(F)ccc2c1c(NS(=O)(=O)c1ccc(Cl)s1)nn2Cc1cccc(CNC(C)=O)c1	0.0126	≥ 0.199	4.1	3.16		
COc1cccc2c1c(NS(=O)(=O)c1cccc(Cl)c1)nn2Cc1cccc(CNC(=O)C(C)(C)O)c1	0.0501	≥ 0.198	4.5		7.06	
CC(=O)NCc1cccc(Cn2nc(NS(=O)(=O)c3ccc(Cl)s3)c3c(CO)cccc32)c1	0.00631	≥ 0.113	2.6	1	5.66	
CC(=O)NCc1cccc(Cn2nc(NS(=O)(=O)c3ccc(Cl)s3)c3c(Cl)cccc32)c1	0.0316	≥ 0.226	3.8	6.31	6.03	
COc1cccc2c1c(NS(=O)(=O)c1ccc(Cl)s1)nn2Cc1cccc(CNC(=O)C2COCCN2C)c1 (single isomer, unassigned; isomer A)						pA2 [4]: 6.6; pIC50 ([1]; cho): 8.2; Kinetic_solubility [2]: >= 203 ug ml-1
CC(=O)NCc1cccc(Cn2nc(NS(=O)(=O)c3ccc(Cl)s3)c3ccccc32)c1	0.251	≥ 0.117	3.3		5.93	
COc1cccc2c1c(NS(=O)(=O)c1ccc(Cl)s1)nn2Cc1cccc(CNC(=O)C2COC2)c1	0.02	≥ 0.173	4	1		
CC(=O)NCc1cccc(Cn2nc(NS(=O)(=O)c3ccc(Cl)s3)c3c(C(F)F)cccc32)c1	0.1	≥ 0.188	3.7	7.94	5.6	
COc1cccc2c1c(NS(=O)(=O)c1ccc(Cl)s1)nn2Cc1cccc(CNC(C)=O)n1	0.126	≥ 0.182	3			
COc1cccc2c1c(NS(=O)(=O)c1ccc(Cl)c(Cl)c1)nn2Cc1cccc(CNC(=O)C(C)(C)O)c1	0.398	0.076 (≈ 132 µM)	5.1		6.76	
COc1cccc2c1c(NS(=O)(=O)c1ccc(Cl)s1)nn2Cc1cccc(CNC(=O)C2CCO2)c1 (centres undefined)	0.0316	0.124 (≈ 227 µM)	4.5			
O=C([C@H]1CCCCN1)N1CCN(c2nc(NCc3ccc(Cl)cc3Cl)c3cccnc3n2)CC1			2.9			
COc1ccc(F)c2c1c(NS(=O)(=O)c1ccc(Cl)s1)nn2Cc1cccc(CNC(C)=O)c1	0.0794	≥ 0.177	4			
COc1cc(F)cc2c1c(NS(=O)(=O)c1ccc(Cl)s1)nn2Cc1cccc(CNC(C)=O)c1	0.0398	≥ 0.161	4.1	1		
